From ChEMBL document CHEMBL1133591, “Potent derivatives of glucagon-like peptide-1 with pharmacokinetic properties suitable for once daily administration” (J Med Chem, 2000)
Numbered stars: 1 amine (or outer) side, 2 acyl side, 3 side chain; on linkers, the order of the positions; unused ones are H or OH. Square brackets hold non-standard residues; d marks the D form. Side chains are listed from the residue outwards. Peptide text beside a SMILES is read from it. * marks the point of attachment. ξ: configuration not given here. ξγGlu = O=C(O)C(CCC(=O)[*:2])N[*:1]; Palmitoyl = CCCCCCCCCCCCCCCC(=O)*; X1 = CCCCCCCCCC(CCCCC(=O)*)C(=O)O; ξK = NCCCCC(N)C(=O)O

Legend:
[1] = target: Glucagon-like peptide 1 receptor (Homo sapiens, UniProt P43220); assay: Potency measured using recombinant human GLP-1 receptor expressed in Baby Hamster Kidney (BHK)cells; format: cell-based
Sequence of Glucagon-like peptide 1 receptor (P43220 whole entry): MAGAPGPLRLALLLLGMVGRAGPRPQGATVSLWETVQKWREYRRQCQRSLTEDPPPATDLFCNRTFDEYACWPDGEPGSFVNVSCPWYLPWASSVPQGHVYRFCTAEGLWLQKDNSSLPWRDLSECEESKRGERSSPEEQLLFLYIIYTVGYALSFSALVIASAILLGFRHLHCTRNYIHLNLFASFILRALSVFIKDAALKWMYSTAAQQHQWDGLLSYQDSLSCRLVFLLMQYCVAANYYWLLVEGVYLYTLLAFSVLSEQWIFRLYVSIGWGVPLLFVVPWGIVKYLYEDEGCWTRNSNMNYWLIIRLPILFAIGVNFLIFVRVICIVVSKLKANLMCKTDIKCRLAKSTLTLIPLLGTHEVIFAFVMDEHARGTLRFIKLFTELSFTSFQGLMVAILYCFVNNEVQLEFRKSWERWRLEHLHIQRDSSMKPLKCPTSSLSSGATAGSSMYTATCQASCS

[2] = Plasma half life was determined in pigs; format: ADME, organism-based, Sus scrofa; settings: pig
Outline: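 Landrace × Duroc × Yorkshire pigs, 25–50 kg, two per compound; single sc dose, 0.5 nmol/kg for analogues, 15 nmol/kg for GLP-1. Jugular catheter blood at 0–72 h, extra early samples for GLP-1; EDTA/aprotinin/bacitracin-stabilized plasma. Unextracted plasma assayed by N-terminal-specific GLP-1 radioimmunoassay against spiked pig-plasma calibrators; half-life calculated per pig, reported as mean ± SD.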

Structure (SMILES)	EC50 [1]	half-life [2]
CCCCCCCCCC(CCCCC(=O)NCCCC[C@H](NC(=O)CNC(=O)[C@H](CCCN=C(N)N)NC(=O)[C@@H](NC(=O)[C@H](CC(C)C)NC(=O)[C@H](Cc1c[nH]c2ccccc12)NC(=O)[C@H](C)NC(=O)[C@@H](NC(=O)[C@H](Cc1ccccc1)NC(=O)[C@H](CCC(=O)O)NC(=O)[C@H](CCCN=C(N)N)NC(=O)[C@H](C)NC(=O)[C@H](C)NC(=O)[C@H](CCC(N)=O)NC(=O)CNC(=O)[C@H](CCC(=O)O)NC(=O)[C@H](CC(C)C)NC(=O)[C@H](Cc1ccc(O)cc1)NC(=O)[C@H](CO)NC(=O)[C@H](CO)NC(=O)[C@@H](NC(=O)[C@H](CC(=O)O)NC(=O)[C@H](CO)NC(=O)[C@@H](NC(=O)[C@H](Cc1ccccc1)NC(=O)[C@@H](NC(=O)CNC(=O)[C@H](CCC(=O)O)NC(=O)[C@H](C)NC(=O)[C@@H](N)Cc1c[nH]cn1)[C@@H](C)O)[C@@H](C)O)C(C)C)[C@@H](C)CC)C(C)C)C(=O)NCC(=O)O)C(=O)O (stereo partly drawn) (H-HAEGTFTSDVSSYLEGQAAREFIAWLVRGK(X1)G-OH)	7.89 pM	13 h
CCCCCCCCCCCCCCCC(=O)NC(CCC(=O)NCCCC[C@H](NC(=O)CNC(=O)[C@H](CCCN=C(N)N)NC(=O)[C@@H](NC(=O)[C@H](CC(C)C)NC(=O)[C@H](Cc1c[nH]c2ccccc12)NC(=O)[C@H](C)NC(=O)[C@@H](NC(=O)[C@H](Cc1ccccc1)NC(=O)[C@H](CCC(=O)O)NC(=O)[C@H](CCCN=C(N)N)NC(=O)[C@H](C)NC(=O)[C@H](C)NC(=O)[C@H](CCC(N)=O)NC(=O)CNC(=O)[C@H](CCC(=O)O)NC(=O)[C@H](CC(C)C)NC(=O)[C@H](Cc1ccc(O)cc1)NC(=O)[C@H](CO)NC(=O)[C@H](CO)NC(=O)[C@@H](NC(=O)[C@H](CC(=O)O)NC(=O)[C@H](CO)NC(=O)[C@@H](NC(=O)[C@H](Cc1ccccc1)NC(=O)[C@@H](NC(=O)CNC(=O)[C@H](CCC(=O)O)NC(=O)[C@H](C)NC(=O)[C@@H](N)Cc1c[nH]cn1)[C@@H](C)O)[C@@H](C)O)C(C)C)[C@@H](C)CC)C(C)C)C(=O)NCC(=O)O)C(=O)O (stereo partly drawn) (H-HAEGTFTSDVSSYLEGQAAREFIAWLVRGK([ξγGlu-Palmitoyl])G-OH)	36.4 pM	12 h
CCCCCCCCCCCCCCCC(=O)NC(CCC(=O)NCCCC[C@H](NC(=O)[C@@H](NC(=O)[C@H](CC(C)C)NC(=O)[C@H](Cc1c[nH]c2ccccc12)NC(=O)[C@H](C)NC(=O)[C@@H](NC(=O)[C@H](Cc1ccccc1)NC(=O)[C@H](CCC(=O)O)NC(=O)[C@H](CCCN=C(N)N)NC(=O)[C@H](C)NC(=O)[C@H](C)NC(=O)[C@H](CCC(N)=O)NC(=O)CNC(=O)[C@H](CCC(=O)O)NC(=O)[C@H](CC(C)C)NC(=O)[C@H](Cc1ccc(O)cc1)NC(=O)[C@H](CO)NC(=O)[C@H](CO)NC(=O)[C@@H](NC(=O)[C@H](CC(=O)O)NC(=O)[C@H](CO)NC(=O)[C@@H](NC(=O)[C@H](Cc1ccccc1)NC(=O)[C@@H](NC(=O)CNC(=O)[C@H](CCC(=O)O)NC(=O)[C@H](C)NC(=O)[C@@H](N)Cc1c[nH]cn1)[C@@H](C)O)[C@@H](C)O)C(C)C)[C@@H](C)CC)C(C)C)C(=O)NCC(=O)N[C@@H](CCCCN=C(N)N)C(=O)NCC(=O)O)C(=O)O (stereo partly drawn)	121 pM	13 h
CCCCCCCCCCCCCCCC(=O)NC(CCC(=O)NCCCCC(NC(=O)[C@H](CCC(=O)O)NC(=O)[C@H](CCCN=C(N)N)NC(=O)CNC(=O)[C@H](CCCN=C(N)N)NC(=O)[C@@H](NC(=O)[C@H](CC(C)C)NC(=O)[C@H](Cc1c[nH]c2ccccc12)NC(=O)[C@H](C)NC(=O)[C@@H](NC(=O)[C@H](Cc1ccccc1)NC(=O)[C@H](CCC(=O)O)NC(=O)[C@H](CCCN=C(N)N)NC(=O)[C@H](C)NC(=O)[C@H](C)NC(=O)[C@H](CCC(N)=O)NC(=O)CNC(=O)[C@H](CCC(=O)O)NC(=O)[C@H](CC(C)C)NC(=O)[C@H](Cc1ccc(O)cc1)NC(=O)[C@H](CO)NC(=O)[C@H](CO)NC(=O)[C@@H](NC(=O)[C@H](CC(=O)O)NC(=O)[C@H](CO)NC(=O)[C@@H](NC(=O)[C@H](Cc1ccccc1)NC(=O)[C@@H](NC(=O)CNC(=O)[C@H](CCC(=O)O)NC(=O)CNC(=O)[C@@H](N)Cc1c[nH]cn1)[C@@H](C)O)[C@@H](C)O)C(C)C)[C@@H](C)CC)C(C)C)C(=O)O)C(=O)O (stereo partly drawn) (H-HGEGTFTSDVSSYLEGQAAREFIAWLVRGRE[ξK]([ξγGlu-Palmitoyl])-OH)	135 pM	11 h
